We go through six compounds from ChEMBL document CHEMBL1137350, “Discovery of a new class of macrocyclic antagonists to the human motilin receptor” (J Med Chem, 2006).

Assay [1] concerns the target T1, Motilin receptor (Homo sapiens, UniProt O43193). The experiment in a line: Displacement of [125I]motilin from human MOTR. In outline:
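Competition binding on isolated membranes expressing human motilin receptor, with radioiodinated porcine motilin ([125I]-motilin) as tracer. 11-point concentration curves gave Ki, with a top test concentration of 10 µM. Compounds came from 10 mM DMSO stocks stored at -60 °C.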

Assay [2] addresses T1, Motilin receptor. The experiment in a line: Activity at human MOTR expressed in CHO cells assessed as inhibition of motilin-induced calcium release. The class given is functional, cell-based. In outline:
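Whole CHO cells expressing cloned human motilin receptor; intracellular Ca2+ release evoked by motilin read out by aequorin luminescence. Compounds were tested in antagonist mode and also checked for agonist activity at concentrations up to 10 µM. Compound stocks were 10 mM in DMSO, stored at -60 °C.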

In assay [3] the target is T1, Motilin receptor. The assay can be described thus: Activity at human MOTR expressed in CHO cells assessed as inhibition of motilin-induced calcium release upto 10 uM. It counts as functional, cell-based. The following applies: filed as antagonist. In outline:
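Aequorin luminescence assay on whole CHO cells expressing cloned human motilin receptor, measuring inhibition of motilin-induced Ca2+ release. Agonist activity was also checked at concentrations up to 10 µM. Compounds were TFA salts held as 10 mM DMSO stocks at -60 °C.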

The species entered for another assay is Oryctolagus cuniculus. The assay can be described thus: Antagonist activity against rabbit duodenum. The following applies: read-out: pA2 (converted).

T1 sequence (O43193 whole entry): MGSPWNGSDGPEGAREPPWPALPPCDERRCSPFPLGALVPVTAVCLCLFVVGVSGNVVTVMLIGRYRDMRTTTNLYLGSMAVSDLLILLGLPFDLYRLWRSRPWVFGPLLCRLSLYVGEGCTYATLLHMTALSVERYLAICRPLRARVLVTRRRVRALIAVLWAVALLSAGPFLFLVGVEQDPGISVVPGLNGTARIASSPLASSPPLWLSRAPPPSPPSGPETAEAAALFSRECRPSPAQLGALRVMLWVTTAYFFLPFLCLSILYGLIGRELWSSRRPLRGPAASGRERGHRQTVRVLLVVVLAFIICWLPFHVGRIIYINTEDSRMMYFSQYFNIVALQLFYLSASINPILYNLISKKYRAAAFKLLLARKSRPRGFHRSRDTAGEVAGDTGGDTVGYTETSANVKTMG

Regarding `CCC[C@@H]1NC(=O)[C@@H](C(C)C)NC(=O)[C@@H](Cc2ccc(O)cc2)NCCOc2ccccc2/C=C/CNC1=O`, affinity at Motilin receptor [1] was put at a Ki of 137 nM. Further, on Motilin receptor [2], the 50% inhibitory concentration (IC50) – broadly, the concentration that inhibits the measured activity by half – was 74 nM. Also, the Activity entry at Motilin receptor [3] is “Antagonist”.
Consider `CCC[C@@H]1NC(=O)[C@@H](C(C)C)NC(=O)[C@@H](Cc2ccc(OC)cc2)NCCOc2ccccc2CCCNC1=O`, for which the Ki (usually a dissociation constant, usually derived from enzyme kinetics or from competition with a known ligand) at Motilin receptor [1] is 8 nM. Moreover, on Motilin receptor [2], the half-maximal inhibitory concentration (IC50) came to 23 nM. Further, the Activity entry at Motilin receptor [3] is “Antagonist”. For the same compound, in the assay listed under Oryctolagus cuniculus, the Kb was 100 nM.
As to `CCC[C@@H]1NC(=O)[C@@H](C(C)C)NC(=O)[C@@H](Cc2ccccc2)NCCOc2ccccc2CCCNC1=O`, the Ki at Motilin receptor [1] is 57 nM. Further, the Activity result at Motilin receptor [3] is “Antagonist”.
For `CCC[C@@H]1NC(=O)[C@@H](C(C)C)NC(=O)[C@@H](c2ccccc2)NCCOc2ccccc2CCCNC1=O` the same measures were over 10000 nM and “Antagonist”.
For `CCC[C@@H]1NC(=O)[C@@H](C(C)C)NC(=O)[C@@H](C)NCCOc2ccccc2/C=C/CNC1=O` the same measures were over 10000 nM and “Antagonist”.
`CC(C)[C@H]1NC(=O)[C@@H](Cc2ccc(O)cc2)NCCOc2ccccc2/C=C/CNC(=O)[C@H](C)NC1=O` showed a Ki on Motilin receptor [1] of 1390 nM. For the same compound, on Motilin receptor [3], the Activity result is “Antagonist”.
